# Bioassay records from PubChem.
# CHRM5 antagonist: human M5 muscarinic receptor antagonists, primary screen, CHO cells, Fluo-8 calcium fluorescence; CHO-hM5 cells, ACh EC80; Muscarinic acetylcholine receptor M5 (Homo sapiens), P08912; 360,000 compounds, 0.59% hits; inhibition, % at 3 µM;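 active = inhibition above a per-plate cutoff, the mean of that plate's test compounds plus 3 SD, cut at about 27% in these data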;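 note: 0% = acetylcholine EC80 with DMSO and 100% = DMSO without agonist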
# Target sequence (P08912 whole entry, looked up): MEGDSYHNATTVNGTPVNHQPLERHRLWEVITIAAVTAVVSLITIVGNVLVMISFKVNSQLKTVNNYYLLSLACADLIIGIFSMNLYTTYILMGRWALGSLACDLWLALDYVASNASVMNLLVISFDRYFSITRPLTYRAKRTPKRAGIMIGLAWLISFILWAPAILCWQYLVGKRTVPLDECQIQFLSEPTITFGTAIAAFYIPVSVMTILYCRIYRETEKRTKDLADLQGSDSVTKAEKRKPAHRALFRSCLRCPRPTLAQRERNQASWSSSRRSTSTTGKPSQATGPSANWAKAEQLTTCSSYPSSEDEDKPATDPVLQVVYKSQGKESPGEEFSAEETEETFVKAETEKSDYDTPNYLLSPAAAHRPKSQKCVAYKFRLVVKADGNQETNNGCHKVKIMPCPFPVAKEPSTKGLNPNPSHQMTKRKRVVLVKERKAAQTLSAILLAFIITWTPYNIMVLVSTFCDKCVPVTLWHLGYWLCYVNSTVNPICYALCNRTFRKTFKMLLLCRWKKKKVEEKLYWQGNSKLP
# CHRM1 agonist: human M1 muscarinic receptor agonists, primary screen, Fluo-8 calcium fluorescence, CHO-K1 cells, HTS; CHO-K1 hM1, agonist mode; 0% DMSO, 100% acetylcholine EC100; 360,000 compounds, 0.33% hits; Muscarinic acetylcholine receptor M1 (Homo sapiens), P11229; activation, % at 3 µM;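 active = activation above the run's mean compound activation plus 3 SD, cut at about 16% in these data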;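 note: peak over basal fluorescence ratio within a 140 s kinetic read after compound addition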
# CHRM5 PAM: human M5 muscarinic receptor positive allosteric modulators, primary screen, CHO-K1 cells, Fluo-8 calcium fluorescence; Muscarinic acetylcholine receptor M5 (Homo sapiens), P08912; CHO-K1 hM5, ACh EC20 PAM; 0% = ACh EC20, 100% = ACh EC100; activation, % at 3 µM; 360,000 compounds, 0.3% hits;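 active = activation above the run cutoff, the mean activation of all test compounds plus 3 SD, cut at about 18% in these data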
#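 System: CHO-K1 hM5 cells. Reagent: acetylcholine, EC20 level. Compound dosing: single dose, 3 µM nominal final test concentration. Timing: Post-acetylcholine fluorescence recording 140 s. Detection: Fluo-8 calcium fluorescence. Read-out: % activation, ACh-normalized. Benchmarks: ACh EC20 and EC100 wells. Repeats: singlicate, one well per test compound.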
# CHRM5 agonist: human M5 muscarinic receptor agonists, primary screen, CHO-K1 cells, Fluo-8 calcium fluorescence. CHO-K1 hM5 cells; 0% DMSO wells, 100% maximal acetylcholine response. activation, % at 3 µM. 360,000 compounds, 0.19% hits;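 active = activation above the run's mean over test compounds plus 3 SD, cut at about 23% in these data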;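 note: signal is peak over basal fluorescence ratio across the kinetic read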
# M1 antag: human M1 muscarinic receptor antagonists, primary screen, CHO-K1 cells, Fluo-8 calcium fluorescence, 1536-well. Muscarinic acetylcholine receptor M1 (Homo sapiens), P11229. CHO-K1 hM1, ACh EC80 antagonist. inhibition, % at 3 µM. 360,000 compounds, 1.3% hits. AID 588852, 2011;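 active = percent inhibition above its own plate's cutoff, namely the mean of that plate's compound wells plus 3 SD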;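 note: peak over basal fluorescence ratio during 140 s after agonist addition; 0% = ACh EC80 plus DMSO and 100% = DMSO alone without agonist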
# M1 PAM: human M1 muscarinic receptor positive allosteric modulators, primary screen, CHO-K1 cells, Fluo-8 calcium fluorescence, 1536-well. Muscarinic acetylcholine receptor M1 (Homo sapiens), P11229. CHO-K1 hM1, ACh EC20; 0% = ACh EC20, 100% = maximal ACh. activation, % at 3 µM. 360,000 compounds, 0.088% hits; in the data active = activation above about 19%, passing the limit was not always enough
# Starred values were filed as active, the others as inactive; nt = no result given. Rows were chosen to be rich in hits. Some 2% of all compounds tested hit in one or more screens of this group.
SMILES,CHRM5 antagonist,CHRM1 agonist,CHRM5 PAM,CHRM5 agonist,M1 antag,M1 PAM
CC(=O)NNC(=O)C(O)(c1ccccc1)c1ccccc1,-6,-2,1,-1,-3,3
CC1(c2ccc(OC(F)F)cc2)NC(=O)N(CC(=O)Nc2ccc3[nH]c(=O)[nH]c3c2)C1=O (centres undefined),1,-1,6,2,-13,12
O=C1CCCN2N=C(SCC(=O)Nc3cccc(C(F)(F)F)c3)SC2=N1,36*,-3,-13,6,27*,-12
Nc1cnccc1C(=O)O,3,6,-15,24*,-8,0
O=C(Cc1ccccc1F)NCC(c1ccco1)N1CCCCC1 (centres undefined),-16,-13,4,-8,7,-22
COc1ccccc1-c1csc(C(C)(NC(C)=O)c2ccccc2)n1 (centres undefined),0,-7,-2,-3,-13,5
O=C(N/C(=C/c1cccc([N+](=O)[O-])c1)C(=O)N1CCCCCC1)c1cccs1,-2,-6,0,0,-5,11
OC(CNCC1(N2CCCCC2)CCCCC1)COc1ccc(Cl)cc1Cl (centres undefined),-8,-7,26*,-14,-12,11
CN(CC(=O)Nc1ccc(C#N)cc1)Cc1ccc(Cl)cc1,14,-6,-12,-1,13,-9
O=C1c2ccccc2C(=O)c2cc(N3CCCCC3)ccc21,34*,11,-13,72*,10,-3
CCCCNC(=O)C1(C)CCN1C(=O)c1ccc2c(c1)C(C)(C)CCC2(C)C (centres undefined),-1,-8,0,-1,-13,-1
O=C(NCc1ccc(F)cc1F)[C@@H]1CCCN1C(=O)[C@@H]1CCCN1C(=O)c1cccc2ccccc12,-9,nt,2,3,nt,nt
CCCCc1nc2cc(C(=O)NCc3cn(C)nc3C)ccc2o1,15,1,-7,-2,10,-2
O=C(NCC1CCCO1)c1ccc(Br)c(S(=O)(=O)N2CCOCC2)c1 (centres undefined),-8,-2,-1,1,-2,2
CN(C)C(CNC(=O)CCS(=O)(=O)c1ccccc1)c1ccccc1 (centres undefined),4,-9,-1,-6,-7,7
COc1ccc(C(=O)Nc2ccc(CN3CCCCC3)cc2)cc1,13,-7,-6,-10,10,-5
CC1CCC(C(C)C)C(OC(=O)COC(=O)c2ccc(N)cc2)C1 (centres undefined),4,-8,2,0,-5,7
CC(C)(CC(=O)N1CCN(c2ccc(Cl)cc2)CC1)CC1=NS(=O)(=O)c2ccccc2N1,28*,1,-23,8,30*,-8
S=c1[nH]nc(COc2ccccc2)n1Cc1ccccc1,4,-7,-6,-6,0,-6
CCC(=O)NCCc1nc2cc(NC(=O)c3ccccc3Cl)ccc2n1C,3,3,5,-3,-24,30*
Cc1ccn2c(=O)c(NC(=O)c3ccc4c(c3)OCO4)c(C)nc2c1,-3,5,-3,2,-2,8
CCOC(=O)N1CCC(NCCNC(=O)c2ccc(F)cc2)CC1,-6,63*,1,10,68*,-33
CCCCNc1cc(C)nc(NCc2ccccc2)n1,33*,3,-21,7,30*,-10
